{"source": "ChEMBL document CHEMBL4257524", "about": "“Design and synthesis of conformationally constraint Dyrk1A inhibitors by creating an intramolecular H-bond involving a benzothiazole core” (Medchemcomm, 2018)", "key": {"[1]": {"biological_target": "T1, Dual specificity tyrosine-phosphorylation-regulated kinase 1B (Homo sapiens, UniProt Q9Y463)", "experiment": "Inhibition of full length recombinant human GST-tagged Dyrk1B expressed in baculovirus expression system at 0.5 uM using KKISGRLSPIMTEQ-NH2 peptide as substrate in presence of [gamma-32P]-ATP relative to control", "procedure,_shortened": "(§1)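 Dyrk1B kinase assay with ATP at 15 μM. Single-point % inhibition measured at 0.5 μM, and IC50 determined. Values are means of at least two independent experiments, each run in duplicate, with standard deviation <10%.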"}, "[2]": {"experiment": "Half life in human liver S9 fraction assessed as CYP450-mediated compound degradation at 0.3 uM after 15 to 60 mins by LC-MS/MS analysis", "type": "ADME, subcellular", "procedure,_shortened": "(§2)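 Pooled human liver S9 fraction incubated with compound at 37 °C. Samples taken at 0, 15, 30 and 60 min, and parent compound quantified by MS. Half-life and parent compound remaining derived from these measurements.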"}, "[3]": {"biological_target": "T2, Dual specificity tyrosine-phosphorylation-regulated kinase 1A (Homo sapiens, UniProt Q13627)", "experiment": "Inhibition of recombinant human N-terminal His6-tagged Dyrk1A catalytic domain expressed in Escherichia coli BL21 (DE3) using KKISGRLSPIMTEQ-NH2 peptide as substrate in presence of [gamma-32P]-ATP"}, "[4]": {"biological_target": "T1, Dual specificity tyrosine-phosphorylation-regulated kinase 1B", "experiment": "Inhibition of full length recombinant human GST-tagged Dyrk1B expressed in baculovirus expression system using KKISGRLSPIMTEQ-NH2 peptide as substrate in presence of [gamma-32P]-ATP", "procedure,_shortened": "as §1"}, "[5]": {"biological_target": "T3, Dual specificity protein kinase CLK1 (Homo sapiens, UniProt P49759)", "experiment": "Inhibition of recombinant GST-tagged human CLK1 expressed in Escherichia coli using RSRSRSRSR peptide as substrate in presence of [gamma-32P]-ATP", "procedure,_shortened": "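CLK1 IC50 determined in kinase assay with ATP at 15 μM.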"}, "[6]": {"biological_target": "T3, Dual specificity protein kinase CLK1", "experiment": "Inhibition of recombinant GST-tagged human CLK1 expressed in Escherichia coli at 5 uM using RSRSRSRSR peptide as substrate in presence of [gamma-32P]-ATP"}, "[7]": {"biological_target": "Serine/threonine-protein kinase pim-1 (Homo sapiens) (UniProt P11309)", "sequence (P11309 whole entry, looked up)": "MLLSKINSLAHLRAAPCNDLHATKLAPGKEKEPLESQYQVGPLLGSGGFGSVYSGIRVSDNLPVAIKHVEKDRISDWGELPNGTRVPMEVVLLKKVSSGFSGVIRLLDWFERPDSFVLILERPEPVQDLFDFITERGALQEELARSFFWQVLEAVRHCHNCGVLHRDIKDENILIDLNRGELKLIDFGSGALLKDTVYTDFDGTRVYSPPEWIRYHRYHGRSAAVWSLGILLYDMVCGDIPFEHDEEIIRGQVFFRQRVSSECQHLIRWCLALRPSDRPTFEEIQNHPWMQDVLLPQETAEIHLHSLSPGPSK", "experiment": "Inhibition of full length recombinant human His-tagged PIM1 expressed in baculovirus expression system at 5 uM relative to control", "procedure,_shortened": "(§3)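 Kinase panel run at a single 5 μM inhibitor concentration with ATP at 100 μM. Activity expressed as % inhibition. Values are means of at least two duplicates.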"}, "Homo sapiens [8]": {"species": "Homo sapiens", "experiment": "Selectivity ratio of IC50 for full length recombinant human GST-tagged Dyrk1B to IC50 for recombinant human N-terminal His6-tagged Dyrk1A catalytic domain", "procedure,_shortened": "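Ratio of Dyrk1B IC50 to Dyrk1A IC50. Both IC50s determined with ATP at 15 μM, from means of at least two independent duplicate experiments.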"}, "[9]": {"biological_target": "T4, Serine/threonine-protein kinase 17A (Homo sapiens) (UniProt Q9UEE5)", "T4 sequence (whole entry)": "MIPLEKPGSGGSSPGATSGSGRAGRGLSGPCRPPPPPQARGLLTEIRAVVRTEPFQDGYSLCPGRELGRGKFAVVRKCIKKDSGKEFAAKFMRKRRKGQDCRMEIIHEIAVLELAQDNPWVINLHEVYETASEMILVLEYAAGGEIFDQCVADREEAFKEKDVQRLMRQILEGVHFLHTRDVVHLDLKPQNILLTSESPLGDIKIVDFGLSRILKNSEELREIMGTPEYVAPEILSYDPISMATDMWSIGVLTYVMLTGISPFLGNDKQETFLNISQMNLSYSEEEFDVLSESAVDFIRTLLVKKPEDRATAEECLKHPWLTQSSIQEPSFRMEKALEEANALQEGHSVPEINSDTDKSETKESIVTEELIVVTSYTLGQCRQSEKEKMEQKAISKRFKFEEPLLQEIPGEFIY", "experiment": "Inhibition of full length recombinant human GST-tagged STK17A expressed in baculovirus expression system at 5 uM relative to control", "procedure,_shortened": "as §3"}, "[10]": {"biological_target": "Casein kinase I isoform delta (Homo sapiens) (UniProt P48730)", "experiment": "Inhibition of full length recombinant human GST-tagged CK1delta expressed in baculovirus expression system at 5 uM relative to control", "procedure,_shortened": "as §3"}, "[11]": {"biological_target": "T2, Dual specificity tyrosine-phosphorylation-regulated kinase 1A", "experiment": "Inhibition of recombinant human N-terminal His6-tagged Dyrk1A catalytic domain expressed in Escherichia coli BL21 (DE3) at 5 uM using KKISGRLSPIMTEQ-NH2 peptide as substrate in presence of [gamma-32P]-ATP relative to control", "procedure,_shortened": "as §3"}, "[12]": {"biological_target": "SRSF protein kinase 1 (Homo sapiens) (UniProt Q96SB4)", "sequence (Q96SB4 whole entry)": "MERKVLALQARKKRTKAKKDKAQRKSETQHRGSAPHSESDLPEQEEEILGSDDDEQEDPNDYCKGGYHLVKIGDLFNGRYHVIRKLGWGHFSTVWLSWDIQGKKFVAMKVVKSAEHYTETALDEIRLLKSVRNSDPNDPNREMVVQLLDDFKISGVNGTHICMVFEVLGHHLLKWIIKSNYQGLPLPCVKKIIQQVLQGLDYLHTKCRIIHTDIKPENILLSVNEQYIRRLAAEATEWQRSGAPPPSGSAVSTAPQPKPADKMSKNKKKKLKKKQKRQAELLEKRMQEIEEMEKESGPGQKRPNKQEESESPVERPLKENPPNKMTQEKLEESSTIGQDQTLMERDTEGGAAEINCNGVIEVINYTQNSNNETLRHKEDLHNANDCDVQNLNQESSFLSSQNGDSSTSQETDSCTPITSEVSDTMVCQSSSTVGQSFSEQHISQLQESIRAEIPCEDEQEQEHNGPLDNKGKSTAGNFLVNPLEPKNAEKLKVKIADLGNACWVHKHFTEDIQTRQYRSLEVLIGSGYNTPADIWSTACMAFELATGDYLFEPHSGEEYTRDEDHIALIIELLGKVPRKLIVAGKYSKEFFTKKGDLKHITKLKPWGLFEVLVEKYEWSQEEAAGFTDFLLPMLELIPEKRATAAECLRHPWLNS", "experiment": "Inhibition of full length recombinant human His-tagged SRPK1 expressed in baculovirus expression system at 5 uM relative to control", "procedure,_shortened": "as §3"}, "[13]": {"biological_target": "BDNF/NT-3 growth factors receptor (Homo sapiens) (UniProt Q16620)", "sequence (Q16620 32-822 limits assumed)": "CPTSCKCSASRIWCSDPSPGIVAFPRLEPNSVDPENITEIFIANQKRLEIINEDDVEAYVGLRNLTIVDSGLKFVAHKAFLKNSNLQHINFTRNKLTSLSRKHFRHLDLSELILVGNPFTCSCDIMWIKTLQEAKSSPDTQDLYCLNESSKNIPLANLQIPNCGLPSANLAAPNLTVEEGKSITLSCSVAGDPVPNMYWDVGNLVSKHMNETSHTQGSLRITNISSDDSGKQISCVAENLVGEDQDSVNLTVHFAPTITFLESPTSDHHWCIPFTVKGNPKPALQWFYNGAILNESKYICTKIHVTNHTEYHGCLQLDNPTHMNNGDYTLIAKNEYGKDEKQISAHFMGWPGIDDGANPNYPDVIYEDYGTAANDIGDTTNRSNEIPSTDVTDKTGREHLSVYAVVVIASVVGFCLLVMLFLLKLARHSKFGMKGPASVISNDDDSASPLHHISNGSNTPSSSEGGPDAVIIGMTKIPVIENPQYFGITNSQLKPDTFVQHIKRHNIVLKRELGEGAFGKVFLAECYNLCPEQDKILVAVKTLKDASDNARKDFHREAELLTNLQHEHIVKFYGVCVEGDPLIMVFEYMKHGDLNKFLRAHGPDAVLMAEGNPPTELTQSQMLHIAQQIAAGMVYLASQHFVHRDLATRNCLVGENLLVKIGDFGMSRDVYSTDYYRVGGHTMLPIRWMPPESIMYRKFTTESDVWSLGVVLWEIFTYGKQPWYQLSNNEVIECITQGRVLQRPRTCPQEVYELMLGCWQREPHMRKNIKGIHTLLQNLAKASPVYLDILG", "experiment": "Inhibition of recombinant human His-tagged NTRK2 expressed in baculovirus expression system at 5 uM relative to control", "procedure,_shortened": "as §3"}, "[14]": {"biological_target": "Myosin light chain kinase, smooth muscle (Homo sapiens) (UniProt Q15746)", "sequence (Q15746 whole entry)": "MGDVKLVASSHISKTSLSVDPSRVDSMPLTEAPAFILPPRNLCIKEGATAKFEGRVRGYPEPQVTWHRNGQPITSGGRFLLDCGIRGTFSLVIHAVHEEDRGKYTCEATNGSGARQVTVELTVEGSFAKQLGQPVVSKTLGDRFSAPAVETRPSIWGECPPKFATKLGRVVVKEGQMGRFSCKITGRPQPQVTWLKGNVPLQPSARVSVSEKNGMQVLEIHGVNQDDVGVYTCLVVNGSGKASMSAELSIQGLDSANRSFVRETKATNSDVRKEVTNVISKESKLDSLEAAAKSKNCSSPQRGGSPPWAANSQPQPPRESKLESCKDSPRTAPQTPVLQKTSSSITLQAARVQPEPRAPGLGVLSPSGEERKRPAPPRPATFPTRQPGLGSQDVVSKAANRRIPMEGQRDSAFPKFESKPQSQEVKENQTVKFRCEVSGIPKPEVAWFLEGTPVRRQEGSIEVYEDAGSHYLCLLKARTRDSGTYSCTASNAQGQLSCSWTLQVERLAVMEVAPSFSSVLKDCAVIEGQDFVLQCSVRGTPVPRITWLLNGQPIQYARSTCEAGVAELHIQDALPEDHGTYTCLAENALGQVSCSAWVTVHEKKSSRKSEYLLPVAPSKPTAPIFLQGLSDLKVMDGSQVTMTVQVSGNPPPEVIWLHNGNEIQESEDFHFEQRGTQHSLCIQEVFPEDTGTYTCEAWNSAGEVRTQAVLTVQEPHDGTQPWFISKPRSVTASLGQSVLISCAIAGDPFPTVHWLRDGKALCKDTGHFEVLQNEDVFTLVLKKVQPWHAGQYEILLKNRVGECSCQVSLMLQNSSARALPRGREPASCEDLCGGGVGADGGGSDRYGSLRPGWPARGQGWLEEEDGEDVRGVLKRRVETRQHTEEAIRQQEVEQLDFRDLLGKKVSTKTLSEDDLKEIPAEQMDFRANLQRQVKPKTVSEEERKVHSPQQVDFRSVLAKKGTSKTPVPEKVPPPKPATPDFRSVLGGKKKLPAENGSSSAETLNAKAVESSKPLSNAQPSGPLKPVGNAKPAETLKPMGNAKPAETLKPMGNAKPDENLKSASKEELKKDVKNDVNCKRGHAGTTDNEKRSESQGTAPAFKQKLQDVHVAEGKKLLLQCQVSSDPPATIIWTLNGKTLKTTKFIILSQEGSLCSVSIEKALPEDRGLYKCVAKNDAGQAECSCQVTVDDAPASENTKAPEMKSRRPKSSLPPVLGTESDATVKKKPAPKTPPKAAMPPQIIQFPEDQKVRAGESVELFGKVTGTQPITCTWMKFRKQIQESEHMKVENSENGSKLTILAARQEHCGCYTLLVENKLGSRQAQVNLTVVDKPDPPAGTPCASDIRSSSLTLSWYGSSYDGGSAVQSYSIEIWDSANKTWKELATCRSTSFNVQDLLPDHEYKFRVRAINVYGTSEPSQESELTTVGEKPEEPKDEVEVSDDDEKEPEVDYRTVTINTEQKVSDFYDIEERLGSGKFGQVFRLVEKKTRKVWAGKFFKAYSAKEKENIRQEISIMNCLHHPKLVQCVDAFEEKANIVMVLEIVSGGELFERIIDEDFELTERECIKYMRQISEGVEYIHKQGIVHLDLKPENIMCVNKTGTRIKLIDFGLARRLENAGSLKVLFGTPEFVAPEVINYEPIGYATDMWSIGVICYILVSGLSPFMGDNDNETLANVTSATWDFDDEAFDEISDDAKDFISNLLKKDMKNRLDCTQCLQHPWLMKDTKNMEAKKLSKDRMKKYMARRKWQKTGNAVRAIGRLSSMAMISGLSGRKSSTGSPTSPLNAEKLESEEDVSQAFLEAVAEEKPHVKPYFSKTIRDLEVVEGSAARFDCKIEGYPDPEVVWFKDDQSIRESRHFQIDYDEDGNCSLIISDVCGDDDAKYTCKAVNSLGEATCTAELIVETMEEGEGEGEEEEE", "experiment": "Inhibition of full length recombinant human GST-tagged MLCK expressed in baculovirus expression system at 5 uM relative to control", "procedure,_shortened": "as §3"}, "[15]": {"biological_target": "T5, Serine/threonine-protein kinase haspin (Homo sapiens) (UniProt Q8TF76)", "T5 sequence (whole entry)": "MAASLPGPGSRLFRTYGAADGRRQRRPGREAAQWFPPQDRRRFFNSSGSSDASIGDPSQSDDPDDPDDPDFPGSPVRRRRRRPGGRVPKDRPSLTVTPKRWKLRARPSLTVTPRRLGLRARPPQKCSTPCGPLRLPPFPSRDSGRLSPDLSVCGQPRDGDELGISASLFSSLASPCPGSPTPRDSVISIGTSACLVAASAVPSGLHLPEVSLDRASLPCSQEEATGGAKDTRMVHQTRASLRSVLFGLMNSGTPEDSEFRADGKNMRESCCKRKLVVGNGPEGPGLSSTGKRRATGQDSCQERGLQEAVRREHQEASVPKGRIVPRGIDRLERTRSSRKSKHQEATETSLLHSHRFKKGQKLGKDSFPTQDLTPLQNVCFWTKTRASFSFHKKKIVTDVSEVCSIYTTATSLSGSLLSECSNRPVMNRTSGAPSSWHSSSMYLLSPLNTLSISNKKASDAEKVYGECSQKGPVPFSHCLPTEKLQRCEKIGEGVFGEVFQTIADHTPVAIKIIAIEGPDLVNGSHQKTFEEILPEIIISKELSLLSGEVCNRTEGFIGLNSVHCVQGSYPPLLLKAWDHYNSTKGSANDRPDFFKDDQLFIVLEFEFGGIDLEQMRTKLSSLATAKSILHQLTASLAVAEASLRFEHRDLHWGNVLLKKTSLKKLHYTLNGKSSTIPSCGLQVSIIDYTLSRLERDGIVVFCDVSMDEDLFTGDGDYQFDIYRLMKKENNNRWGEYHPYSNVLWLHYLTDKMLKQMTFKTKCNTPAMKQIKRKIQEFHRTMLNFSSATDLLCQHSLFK", "experiment": "Inhibition of recombinant human N-terminal GST-tagged Haspin expressed in baculovirus expression system at 5 uM relative to control", "procedure,_shortened": "as §3"}, "[16]": {"biological_target": "Homeodomain-interacting protein kinase 1 (Homo sapiens) (UniProt Q86Z02)", "sequence (Q86Z02 whole entry, looked up)": "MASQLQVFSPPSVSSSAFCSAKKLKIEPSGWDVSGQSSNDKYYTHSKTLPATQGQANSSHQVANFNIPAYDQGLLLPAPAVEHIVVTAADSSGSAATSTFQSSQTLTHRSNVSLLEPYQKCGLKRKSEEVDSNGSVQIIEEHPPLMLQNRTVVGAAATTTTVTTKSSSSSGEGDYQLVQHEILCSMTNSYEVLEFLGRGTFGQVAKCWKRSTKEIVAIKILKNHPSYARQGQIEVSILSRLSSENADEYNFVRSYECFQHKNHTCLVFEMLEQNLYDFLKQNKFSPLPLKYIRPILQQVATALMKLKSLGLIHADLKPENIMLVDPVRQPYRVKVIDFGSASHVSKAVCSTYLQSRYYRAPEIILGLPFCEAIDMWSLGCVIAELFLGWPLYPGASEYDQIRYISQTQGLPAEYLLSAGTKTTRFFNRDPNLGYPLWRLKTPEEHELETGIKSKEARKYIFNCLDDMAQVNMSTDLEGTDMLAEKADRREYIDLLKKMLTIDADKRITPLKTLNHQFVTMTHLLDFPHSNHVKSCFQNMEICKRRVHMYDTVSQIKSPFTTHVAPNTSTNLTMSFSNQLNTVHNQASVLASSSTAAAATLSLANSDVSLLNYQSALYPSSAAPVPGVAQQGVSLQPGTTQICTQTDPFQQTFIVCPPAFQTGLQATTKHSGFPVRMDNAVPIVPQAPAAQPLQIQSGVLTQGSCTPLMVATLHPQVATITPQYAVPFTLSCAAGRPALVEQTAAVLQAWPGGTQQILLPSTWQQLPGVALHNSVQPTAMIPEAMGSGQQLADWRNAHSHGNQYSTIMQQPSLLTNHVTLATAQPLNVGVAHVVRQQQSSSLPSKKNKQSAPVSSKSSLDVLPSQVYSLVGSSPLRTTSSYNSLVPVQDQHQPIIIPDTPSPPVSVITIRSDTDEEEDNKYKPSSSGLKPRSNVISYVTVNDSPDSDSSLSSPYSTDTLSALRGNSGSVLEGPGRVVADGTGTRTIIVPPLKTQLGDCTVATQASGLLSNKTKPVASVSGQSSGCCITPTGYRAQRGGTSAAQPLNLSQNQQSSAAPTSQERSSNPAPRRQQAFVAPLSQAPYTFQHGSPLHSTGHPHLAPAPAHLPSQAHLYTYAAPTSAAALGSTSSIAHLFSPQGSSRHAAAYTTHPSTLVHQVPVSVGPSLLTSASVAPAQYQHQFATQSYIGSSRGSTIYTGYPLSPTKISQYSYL", "experiment": "Inhibition of recombinant human GST-tagged HIPK1 expressed in baculovirus expression system at 5 uM relative to control", "procedure,_shortened": "as §3"}, "Homo sapiens [17]": {"species": "Homo sapiens", "experiment": "Selectivity ratio of IC50 for recombinant GST-tagged human CLK1 to IC50 for recombinant human N-terminal His6-tagged Dyrk1A catalytic domain"}, "[18]": {"experiment": "Drug metabolism in human liver S9 fraction assessed as CYP450-mediated metabolite formation by measuring parent compound remaining at 0.3 uM after 60 mins by LC-MS/MS analysis", "type": "ADME, subcellular", "settings": "s9, 1 h", "procedure,_shortened": "as §2"}, "[19]": {"biological_target": "Cyclin-dependent kinase 5/CDK5 activator 1 (Homo sapiens) (UniProt Q00535+Q15078)", "experiment": "Inhibition of full length recombinant human GST-tagged CDK5/His-tagged p25 expressed in baculovirus expression system at 5 uM relative to control", "procedure,_shortened": "as §3"}}, "data": [{"smiles": "COc1ccc2nc(NC(=O)NCCN3CCOCC3)sc2c1", "values": [{"measurement": "inhibition", "setting": "[1]", "result": 0, "unit": "%"}]}, {"smiles": "C[C@]12CC[C@H]3[C@@H](CCC4=CC(=O)CC[C@@]43C)[C@@H]1CC[C@@H]2O", "note": "[TESTOSTERONE]", "values": [{"measurement": "half-life at 0.3 µM", "setting": "[2]", "result": 9.6, "unit": "min"}]}, {"smiles": "COc1ccc2nc(NC(=O)Nc3ccc(C(=O)N4CCN(C)CC4)cc3)sc2c1", "values": [{"measurement": "inhibition", "setting": "[1]", "result": 0, "unit": "%"}]}, {"smiles": "COc1ccc2nc(NC(=O)Nc3ccccc3)sc2c1", "values": [{"measurement": "inhibition", "setting": "[1]", "result": 0, "unit": "%"}]}, {"smiles": "COc1ccc2nc(NC(=O)NCCCN3CCN(C)CC3)sc2c1", "values": [{"measurement": "inhibition", "setting": "[1]", "result": 0, "unit": "%"}]}, {"smiles": "COc1ccc2nc(NC(=O)Nc3ccc(C(=O)NCc4ccccc4)cc3)sc2c1", "values": [{"measurement": "inhibition", "setting": "[1]", "result": 0, "unit": "%"}]}, {"smiles": "O=C(Nc1nc2ccc(O)cc2s1)Oc1ccccc1", "values": [{"measurement": "inhibition", "setting": "[1]", "result": 0, "unit": "%"}]}, {"smiles": "COc1cccc(CC(=O)Nc2nc3ccc(OC)cc3s2)c1", "values": [{"measurement": "inhibition", "setting": "[1]", "result": 25, "unit": "%"}]}, {"smiles": "O=C(Nc1ccc(C(=O)NCc2ccccc2)cc1)Nc1nc2ccc(O)cc2s1", "values": [{"measurement": "IC50", "setting": "[3]", "result": 63, "unit": "nM"}, {"measurement": "IC50", "setting": "[4]", "result": 130, "unit": "nM"}, {"measurement": "inhibition", "setting": "[1]", "result": 69, "unit": "%"}, {"measurement": "half-life at 0.3 µM", "setting": "[2]", "result": 33, "unit": "min"}]}, {"smiles": "O=C(Nc1ccccc1)Nc1nnc(-c2ccncc2)s1", "values": [{"measurement": "inhibition", "setting": "[1]", "result": 12, "unit": "%"}]}, {"smiles": "COc1ccc2nc(NC(=O)Oc3ccccc3)sc2c1", "values": [{"measurement": "inhibition", "setting": "[1]", "result": 0, "unit": "%"}]}, {"smiles": "CN1CCN(C(=O)c2ccc(NC(=O)Nc3nc4ccc(O)cc4s3)cc2)CC1", "values": [{"measurement": "IC50", "setting": "[3]", "result": 95, "unit": "nM"}, {"measurement": "IC50", "setting": "[5]", "result": 730, "unit": "nM"}, {"measurement": "inhibition", "setting": "[6]", "result": 72, "unit": "%"}, {"measurement": "inhibition", "setting": "[7]", "result": 29, "unit": "%"}, {"measurement": "Ratio IC50", "setting": "Homo sapiens [8]", "result": 16}, {"measurement": "inhibition", "setting": "[9]", "result": 39, "unit": "%"}, {"measurement": "IC50", "setting": "[4]", "result": 1510, "unit": "nM"}, {"measurement": "inhibition", "setting": "[1]", "result": 21, "unit": "%"}, {"measurement": "inhibition", "setting": "[10]", "result": 9, "unit": "%"}, {"measurement": "inhibition", "setting": "[11]", "result": 85, "unit": "%"}, {"measurement": "inhibition", "setting": "[12]", "result": 5, "unit": "%"}, {"measurement": "inhibition", "setting": "[13]", "result": 13, "unit": "%"}, {"measurement": "half-life at 0.3 µM", "setting": "[2]", "result": "> 60", "unit": "min"}, {"measurement": "inhibition", "setting": "[14]", "result": 45, "unit": "%"}, {"measurement": "inhibition", "setting": "[15]", "result": 1, "unit": "%"}, {"measurement": "inhibition", "setting": "[16]", "result": 50, "unit": "%"}, {"measurement": "Ratio IC50", "setting": "Homo sapiens [17]", "result": "> 7"}, {"measurement": "Stability", "setting": "[18]", "result": 88, "unit": "%"}, {"measurement": "inhibition", "setting": "[19]", "result": 2, "unit": "%"}]}, {"smiles": "O=C(Cc1cccc(O)c1)Nc1nc2ccc(O)cc2s1", "values": [{"measurement": "inhibition", "setting": "[1]", "result": 0, "unit": "%"}]}, {"smiles": "COc1ccc2nc(NC(=O)Nc3ccc(C(=O)O)cc3)sc2c1", "values": [{"measurement": "inhibition", "setting": "[1]", "result": 0, "unit": "%"}]}, {"smiles": "O=C(Nc1cccc(O)c1)Nc1nc2ccc(O)cc2s1", "values": [{"measurement": "IC50", "setting": "[3]", "result": 134, "unit": "nM"}, {"measurement": "IC50", "setting": "[4]", "result": 370, "unit": "nM"}, {"measurement": "inhibition", "setting": "[1]", "result": 54.6, "unit": "%"}]}, {"smiles": "O=C(Nc1ccccc1)Nc1nc2ccc(O)cc2s1", "values": [{"measurement": "IC50", "setting": "[3]", "result": 163, "unit": "nM"}, {"measurement": "IC50", "setting": "[4]", "result": 710, "unit": "nM"}, {"measurement": "inhibition", "setting": "[1]", "result": 43.6, "unit": "%"}]}]}
